Tested on: HepG2
Test: Induction of LDLR mRNA expression in human HepG2 cells after 12 hrs by RT-PCR assay relative to untreated control
Type: functional
In short: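 HepG2 cells kept in RPMI-1640 with 10% FBS, moved 24 h before dosing to 10% LPDS, then at ~80% confluence to RPMI-1640 with 0.5% LPDS plus compound (5.0 µg/mL in table; concentrations as indicated in figure), 12 h, 37 °C. Total RNA reverse-transcribed, TaqMan real-time PCR, comparative CT method with GAPDH reference; fold of untreated cells (=1); mean of three experiments.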

Row | Compound | fold change (FC)
1 | COc1ccc2c(c1OC)C[N+]1(C)CCc3cc4c(cc3C1C2)OCO4.[I-] (stereo not given) | 1.1
2 | CCOc1cc2c(cc1O)-c1cc3ccc(OC)c(OC)c3c[n+]1CC2.[Br-] | 0.9
3 | CCCOc1cc2c(cc1OCCC)-c1cc3ccc(OC)c(OC)c3c[n+]1CC2.[Br-] | 0.9
4 | COc1ccc2cc3[n+](cc2c1OC)CCc1cc(OCc2ccccc2)c(OCc2ccccc2)cc1-3.[Br-] | 1
5 | CCCCc1c2[n+](cc3c(OC)c(OC)ccc13)CCc1cc3c(cc1-2)OCO3.[Cl-] | 0.9
6 | CCCCCCc1c2[n+](cc3c(OC)c(OC)ccc13)CCc1cc3c(cc1-2)OCO3.[Cl-] | 1
7 | CCCCc1c2[n+](cc3cc(OC)c(OC)cc13)CCc1cc3c(cc1-2)OCO3.[Cl-] | 0.9
8 | CCCc1c2[n+](cc3c(OC)c(OC)ccc13)CCc1cc3c(cc1-2)OCO3.[Cl-] | 0.9
9 | COc1cc2c[n+]3c(c(Cc4ccccc4)c2cc1OC)-c1cc2c(cc1CC3)OCO2.[Br-] | 1
10 | COc1cc2c[n+]3c(c(C)c2cc1OC)-c1cc2c(cc1CC3)OCO2.[Cl-] | 0.9
11 | COc1ccc2c(C)c3[n+](cc2c1OC)CCc1cc2c(cc1-3)OCO2.[Cl-] | 1.1
12 | CCc1c2[n+](cc3c(OC)c(OC)ccc13)CCc1cc3c(cc1-2)OCO3.[Cl-] | 1.04
13 | COc1ccc2c(c1OC)C[N+]1(CCO)CCc3cc4c(cc3C1C2)OCO4.[Br-] (stereo not given) | 1.2
14 | CCCC[N+]12CCc3cc4c(cc3C1Cc1ccc(OC)c(OC)c1C2)OCO4.[Br-] (stereo not given) | 1.1
15 | CCOC(=O)C[N+]12CCc3cc4c(cc3C1Cc1ccc(OC)c(OC)c1C2)OCO4.[Br-] (stereo not given) | 0.8
